Measurements collected from several papers.
Cell line: T47D
Observed: cell growth or viability

| SMILES | assay | setting | measurement | value |
| --- | --- | --- | --- | --- |
| CS(=O)(=O)NCCCCN=C=S | MTT | 24 h | IC50 | 26.9 µM |
| COc1cccc2c1C(=O)c1c(O)c3c(c(O)c1C2=O)C[C@@](O)(C(=O)CO)C[C@@H]3O[C@H]1C[C@H](N)[C@H](O)[C@H](C)O1 | MTT | 75 h | IC50 | 0.27 µM |
| C[C@H](Nc1ccc2c(c1)OCCn1cc(N3C(=O)OC[C@H]3C(F)F)nc1-2)C(N)=O | ATP luminescence | 5 days | EC50 | 0.0312 µM |
| N#CSCCCCOc1ccc2c(-c3ccccc3)cc(=O)oc2c1 | SRB | – | GI50 | 34 µM |
| COc1cccc2c1C(=O)c1c(O)c3c(c(O)c1C2=O)C[C@@](O)(C(=O)CO)C[C@@H]3O[C@H]1C[C@H](N)[C@H](O)[C@H](C)O1 | MTT | 24 h | IC50 | 75.9 µM |
| COC(=O)c1cc(C(C)=NNc2nc(-c3ccc(C)cc3)cs2)ccc1O | MTT | 96 h | IC50 | 24.1 µM |
| CN(C)c1cccc2c(S(=O)(=O)NCCCCN=C=S)cccc12 | MTT | 24 h | IC50 | 21.1 µM |
| C=C[C@]1(C)C=C2CC[C@H]3C(C)(C)CCC[C@]3(C)[C@H]2CC1 | MTT | 75 h | IC50 | 159 µM |
| COC(=O)c1cc(C(C)=NNc2nc(-c3ccc4c(c3)OCCCO4)cs2)ccc1O | MTT | 96 h | IC50 | 21.2 µM |
| Cc1c(Cl)c(=O)oc2cc(OCCCCSC#N)ccc12 | SRB | – | GI50 | 24 µM |
| Cc1nc(NC(=O)N2CCC[C@H]2C(N)=O)sc1-c1ccnc(C(C)(C)C(F)(F)F)c1 | ATP luminescence | 5 days | EC50 | 0.444 µM |
